Sampled rows, rich in hits. Any-hit rate of the full collection: about 4.3%.
CHO parental Ca – ATP-evoked calcium signal inhibitors, parental CHO, primary screen, counter-screen for OX1R antagonist project, cell-based, fluorescence, Fluo-8 calcium dye | parental CHO-K1, ATP-induced calcium, Fluo-8 fluorescence | inhibition, % at 5.6 µM | 330,000 compounds, 0.63% hits | AID 463079, 2010;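 active means inhibition above that plate's mean sample inhibition plus 3 SD, cut at about 26% in these data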;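 further: 0% = ATP-challenged DMSO wells and 100% = DMSO wells without ATP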
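Assay system – parental CHO cells · Reagent – ATP stimulus · Detection – intracellular calcium via Fluo-8 no-wash fluorescent dye · Evaluation – percent inhibition of ATP-evoked calcium rise, normalized to controls · Controls – ATP wells versus no-ATP DMSO wells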
GalR3 antag – GalR3 antagonists in HEK293 cells, primary screen, cell-based, fluorescence readout; HEK293 GalR3-CNG cAMP membrane potential fluorescence; galR3 body fused to GalR1 C-terminus; inhibition, % at 3 µM; 360,000 compounds, 0.44% hits; AID 651719, 2012;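 active means inhibition above the screen-wide average plus 3 SD, cut at about 13% in these data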;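 further: forskolin and galanin both at EC90 stimulate the cells; cAMP rise reported by CNG channel membrane potential dye signal; 0% = forskolin plus galanin with DMSO and 100% = forskolin alone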
Target sequence (O60755 1-299 limits assumed): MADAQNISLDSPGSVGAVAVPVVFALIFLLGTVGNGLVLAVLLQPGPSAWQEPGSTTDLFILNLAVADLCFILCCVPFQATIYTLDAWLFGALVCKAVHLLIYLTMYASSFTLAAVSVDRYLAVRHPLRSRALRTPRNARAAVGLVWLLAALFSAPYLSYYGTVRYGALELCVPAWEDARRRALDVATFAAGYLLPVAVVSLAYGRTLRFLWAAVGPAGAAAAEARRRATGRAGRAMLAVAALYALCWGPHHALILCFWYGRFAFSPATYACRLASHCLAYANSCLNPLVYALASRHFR
TAAR1 antagonist – human TAAR1 antagonists, primary screen, Fluo-8 calcium fluorescence, CHO RD-HGA16 cells | antagonist | inhibition, % at 3 µM | Trace amine-associated receptor 1 (Homo sapiens), Q96RJ0 | 360,000 compounds, 1.5% hits;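 active means inhibition above a per-plate cutoff, the mean inhibition of test compounds on that plate plus 3 SD, cut at about 49% in these data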;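 further: 0% = DMSO plus EC80 beta-PEA response and 100% = DMSO alone without agonist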
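Test system: RD-HGA16 CHO cells with stable hTAAR1 and Gα16 / Probe or stimulus: EC80 β-phenethylamine stimulus / Times: seeding 17-24 h prior, 75-min 37 °C, 30-min RT dye loading / Detection: Fluo-8 calcium-sensitive fluorescence / Read-out basis: % inhibition scaled between DMSO and EC80 PEA controls / Repeats: singlicate, one well per test compound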
TAAR1 agonist – human TAAR1 agonists, primary screen, Fluo-8 calcium fluorescence, CHO RD-HGA16 cells; activation, % at 3 µM; vehicle wells 0%, saturating PEA agonist 100%; AID 624467, 2012; 360,000 compounds, 0.99% hits;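 active means activation above the mean activation of all test compounds in the run plus 3 SD, cut at about 38% in these data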
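Assay system – CHO-derived RD-HGA16 cells with stable Gα16 and human TAAR1 · Compound dosing – one-point dosing at 3 µM (nominal) · Incubation – 17-24 h seeding, 75 min 37 °C dye, 30 min RT · Measured by – kinetic Fluo-8 calcium fluorescence · Control set – DMSO vehicle as 0%, PEA at EC100 as 100% · Repeats – single well for each compound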
OX1R antag-1 – antagonists of human orexin 1 receptor (OX1R); Orexin/Hypocretin receptor type 1 (Homo sapiens), O43613; OX1R-expressing cells, FRET antagonist read-out; inhibition, % at 6.6 µM; 330,000 compounds, 1.8% hits; AID 485270, 2010; in the data active means inhibition mostly above about 38%, no sharp cut-off; inactive means mostly below about 40%;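 further: 0% = agonist challenge alone and 100% = reference antagonist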
Target sequence (O43613 whole entry, looked up): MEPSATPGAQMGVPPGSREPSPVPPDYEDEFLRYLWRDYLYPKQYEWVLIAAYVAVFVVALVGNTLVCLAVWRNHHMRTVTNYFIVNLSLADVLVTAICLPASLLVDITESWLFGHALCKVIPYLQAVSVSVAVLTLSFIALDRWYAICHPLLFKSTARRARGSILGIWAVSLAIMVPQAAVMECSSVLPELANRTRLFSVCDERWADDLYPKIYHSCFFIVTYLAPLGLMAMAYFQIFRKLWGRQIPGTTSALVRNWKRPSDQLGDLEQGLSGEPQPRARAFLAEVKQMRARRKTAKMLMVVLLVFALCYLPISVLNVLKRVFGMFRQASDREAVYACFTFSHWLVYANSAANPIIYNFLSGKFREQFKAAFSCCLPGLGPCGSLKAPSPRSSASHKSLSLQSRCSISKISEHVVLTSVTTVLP
OX1R antag-2 – OX1R (HCRTR1) antagonists, primary screen, fluorescence, CHO/OX1R cells, Fluo-8 calcium, orexin A; Fluo-8 calcium fluorescence; 330,000 compounds, 0.43% hits; inhibition, % at 5 µM; AID 434989, 2010; Orexin/Hypocretin receptor type 1 (Homo sapiens), O43613;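 active means inhibition above its plate's threshold, mean inhibition of all tested compounds on the plate plus 3 SD, cut at about 37% in these data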;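 further: 0% = orexin A challenge wells and 100% = SB-334867-A antagonist wells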
TAAR1 ag confirm – human TAAR1 agonists, retest of hits, confirmation, Fluo-8 calcium fluorescence, CHO RD-HGA16 cells | shares compounds with TAAR1 agonist | scaled: DMSO 0%, maximal phenethylamine 100% | activation, % at 3 µM | 2,400 compounds, 82% hits | AID 651783, 2012;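 active means activation above a cutoff set at the run's mean compound activation plus 3 SD, cut at about 39% in these data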
Ga16 ag counter – nonselective calcium mobilization agonists, CHO-Ga16 cells, counter-screen for hTAAR1 agonist project, cell-based, fluorescence, CHO-Ga16 parental line. shares compounds with TAAR1 agonist. Fluo-8 calcium fluorescence; normalized to maximal ATP response, DMSO zero. activation, % at 3 µM. 2,400 compounds, 50% hits;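 active means activation above the run cutoff, the mean activation over all tested wells plus 3 SD, cut at about 12% in these data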;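 further: 0% = DMSO wells and 100% = maximal ATP response on the peak over basal ratio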
TAAR1 desens – TAAR1 desensitization by agonist hits, confirmation, counter-screen for TAAR1 agonist project, cell-based, fluorescence, tachyphylaxis; CHO RD-HGA16 hTAAR1, Fluo-8 calcium, beta-PEA response inhibition; AID 651951, 2012; shares compounds with TAAR1 agonist; inhibition, % at 3 µM; 2,400 compounds, 46% hits;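 active means inhibition above the run cutoff, the mean inhibition of all test compounds plus 3 SD, cut at about 49% in these data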;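 further: beta-PEA stimulus applied at its EC80; loss of beta-PEA calcium signal after compound pretreatment read as receptor desensitization; 0% = DMSO with beta-PEA at EC80 and 100% = DMSO alone without agonist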
Ga16 nonsel ant – inhibition of ATP-evoked calcium response in CHO-Ga16 cells, counter-screen for TAAR1 agonist project, cell-based, fluorescence. shares compounds with TAAR1 agonist. CHO-Ga16 ATP-induced calcium, Fluo-8 fluorescence. inhibition, % at 3 µM. 2,400 compounds, 39% hits. AID 651952, 2012;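 active means inhibition above the plate's mean compound inhibition plus 3 SD, computed per plate, cut at about 22% in these data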;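 further: 0% = EC80 ATP with DMSO and 100% = DMSO wells without ATP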
GalR3 antag conf – GalR3 antagonist hit confirmation, cell-based, fluorescence, triplicate | shares compounds with GalR3 antag | AID 652245, 2013 | inhibition, % at 3 µM | HEK293 GalR3 CNG cAMP biosensor, membrane potential fluorescence; galR3 fused to GalR1 carboxy tail; challenged with forskolin and galanin at EC90 | 1,600 compounds, 59% hits;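 active means inhibition above the primary screen's cutoff, the mean inhibition of all screened compounds plus 3 SD, cut at about 13% in these data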;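 further: 0% = forskolin plus galanin and 100% = forskolin alone with DMSO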
CNG parental – nonspecific cAMP agonists in parental HEK-CNG cells, counter-screen for GalR3 antagonist project, cell-based, fluorescence, high throughput | shares compounds with GalR3 antag | AID 652268, 2013 | 1,600 compounds, 10% hits | activation, % at 3 µM | HEK293-CNG parental cells, cAMP membrane potential fluorescence; normalised: DMSO wells 0%, forskolin wells 100%; in the data active means activation above about 1.3%
* = called active by the depositor; / = no result given.

SMILES | CHO parental Ca | GalR3 antag | TAAR1 antagonist | TAAR1 agonist | OX1R antag-1 | OX1R antag-2 | GalR3 antag conf | CNG parental | others
COc1cccc(CN(C)C(=O)CNC(=O)c2ccc(-c3ccccc3)cc2)c1OC | -15 | 53* | 26 | 4 | 16 | -16 | 116* | -1
COc1ccc2[nH]c(=O)c(CNc3ccc(C)cc3C)cc2c1 | 1 | 14* | -33 | 2 | 46 | -25 | 5 | 0
C[C@H]1CN([C@@H](C)CO)C(=O)c2cc(Br)cnc2O[C@@H]1CN(C)S(=O)(=O)c1cn(C)cn1 | / | -8 | 14 | 0 | / | / | / | /
CCCCOc1ncnc2c1[nH]c1ccc(F)cc12 | 32* | 29* | 29 | 9 | 34 | 39 | 46* | 0
O=C(CCCCCn1c(=S)[nH]c2ccc(N3CCOCC3)cc2c1=O)NCc1ccccc1Cl | -19 | 0 | -18 | 3 | 6 | -33 | / | /
Cn1c(N2CCN(C(=O)Nc3ccc(F)cc3)CC2)nc2ccccc21 | -23 | -2 | -8 | 2 | 3 | -15 | / | /
COc1ccc(-c2cc(-c3n[nH]c(=S)n3-c3cccc4ccccc34)[nH]n2)cc1 | -19 | 52* | 1 | 7 | 6 | -36 | 49* | 0
Cc1ccc(C2=NS(=O)(=O)N(C)C(C(=O)NC3CCCC3)=C2)cc1 | -4 | / | 5 | 4 | 17 | -13 | / | /
COc1ccccc1NC(=O)c1ccc2nc(C)c(C)nc2c1 | -14 | -2 | -18 | 0 | 13 | -13 | / | /
O=C(N[C@H](C(=O)N1CCC[C@H]1C(=O)NCCc1ccccc1Cl)C1CCCCC1)c1cccs1 | / | -8 | / | / | / | / | / | / | Ga16 ag counter=4;Ga16 nonsel ant=11
Oc1cc2c(c(Cl)c1O)CCNCC2c1ccccc1 (configuration not stated) | 6 | 26* | -10 | 44* | 12 | 2 | 32* | 1 | TAAR1 ag confirm=73*;Ga16 ag counter=3;TAAR1 desens=57*;Ga16 nonsel ant=10
COc1ccc(NS(=O)(=O)c2ccc(S(=O)(=O)N3CCOCC3)cc2)cc1 | 2 | -5 | 6 | 25 | 16 | -11 | / | /
COc1ccccc1NC(=O)c1c([N+](=O)[O-])c(C(C)(C)C)nn1C | -20 | 3 | -22 | 3 | 17 | -20 | / | /
CCCCCCCCCCn1c2c(c(=N)c3c1CCC3)CCC2 | 39 | 28* | 34 | 47* | 20 | 48* | 39* | 24* | TAAR1 ag confirm=52*;Ga16 ag counter=23*;TAAR1 desens=41;Ga16 nonsel ant=37*
CC1(c2nc3ccccc3[nH]2)c2ccccc2C(=O)N1Cc1ccccc1 (configuration not stated) | / | -5 | -20 | 1 | / | / | / | /
CCCOc1ccc(Br)cc1CSC(=N)N | 14 | 50* | 50* | 80* | 12 | 0 | 95* | 5.8*
Cc1cc(-c2ccc([N+](=O)[O-])cc2)nc2ccccc12 | -17 | -1 | -20 | 1 | 29 | -22 | / | /
CCN(CC)c1ccc(C(=C2C=CC(=[N+](CC)CC)C=C2)c2ccccc2)cc1 | / | 33* | 105* | 29 | / | / | 64* | 1.4*
CCN(CC)c1ccc(C(=C2C=CC(=[N+](CC)CC)C=C2)c2ccc(N(CC)CC)cc2)cc1 | / | 32* | 95* | 50* | / | / | 36* | -4 | TAAR1 ag confirm=68*;Ga16 ag counter=45*;TAAR1 desens=92*;Ga16 nonsel ant=84*
CCCc1cc(C(=O)Nc2cccc(C(C)=O)c2)no1 | -5 | / | -9 | -1 | 23 | -17 | / | /
COc1cc(CN(C)CC(=O)c2[nH]c(C)c(C(C)=O)c2C)ccc1OC(F)F | -2 | 19* | 1 | 10 | 25 | -4 | 12 | 0
COc1cccc(CCC(=O)Nc2cccc(S(=O)(=O)N3CCCC3)c2)c1OC | -25 | -5 | 21 | 2 | 12 | -27 | / | /
CC1(C)CC2CC(C)(CN2S(=O)(=O)c2ccc(C(=O)Nc3cccc(S(=O)(=O)N4CCOCC4)c3)cc2)C1 (configuration not stated) | 6 | 87* | 11 | 0 | 7 | 2 | 115* | -2
Cc1cc(OCC(=O)Nc2ccncc2)c(C)cc1Br | 58* | 77* | -2 | 16 | 28 | 14 | 117* | 0
CCCCNC(=O)C1CCCN(S(=O)(=O)CC)C1 (configuration not stated) | -1 | 14* | 4 | 0 | 9 | -8 | 0 | 0
CC(C)(C)C(=O)NC(=S)NNC(=O)c1ccc(Cl)cc1Cl | 52* | 16* | 104* | 202* | 0 | 63* | 13* | 0 | TAAR1 ag confirm=144*;Ga16 ag counter=115*;TAAR1 desens=107*;Ga16 nonsel ant=92*
CCOc1cccc2cc(C(=O)N3CCOCC3)c(=O)oc12 | -6 | 1 | -23 | 1 | 4 | -6 | / | /

Source: PubChem BioAssay
